Here are results for ten compounds from ChEMBL document CHEMBL1125581 (J Med Chem, 1991).

pKi: −log10 of the molar value. Where only a bound is given, the exact number is not on record here.

For experiment [1], the target named is T1, Muscarinic acetylcholine receptor M1 (Rattus norvegicus, UniProt P08482).
T1 sequence (P08482 whole entry): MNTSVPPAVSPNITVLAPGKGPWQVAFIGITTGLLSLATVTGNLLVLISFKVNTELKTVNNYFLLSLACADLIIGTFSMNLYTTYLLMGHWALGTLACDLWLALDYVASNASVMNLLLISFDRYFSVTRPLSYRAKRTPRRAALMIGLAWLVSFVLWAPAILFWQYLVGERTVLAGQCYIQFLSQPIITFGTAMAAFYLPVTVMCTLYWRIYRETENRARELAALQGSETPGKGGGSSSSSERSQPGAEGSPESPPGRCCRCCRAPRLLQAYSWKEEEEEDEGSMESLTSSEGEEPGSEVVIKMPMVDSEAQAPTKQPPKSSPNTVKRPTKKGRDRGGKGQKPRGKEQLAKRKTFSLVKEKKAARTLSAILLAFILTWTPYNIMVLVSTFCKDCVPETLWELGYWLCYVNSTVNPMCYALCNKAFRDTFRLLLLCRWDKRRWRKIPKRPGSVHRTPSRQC
The experiment is described as follows: Inhibition of binding of [3H]N-Methyl-scopolamine to Muscarinic acetylcholine receptor M1 of transfected A9L cells. The format is cell-based. Put shortly:
(§1)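 Confluent A9L (transfected m1/m3) or NG108-15 (m4) cultures were lysed in 2 mM Tris-HCl pH 7.1/1 mM EDTA, 30 min, 2 °C, then homogenized. Crude membranes were spun at 50000g. Membranes (150–300 μg protein) were incubated with 0.5 nM [3H]NMS and varied analogue in DMEM-Hepes for 90 min at 37 °C, then filtered. Nonspecific binding was set with 1 μM atropine. Ki values are from 1–3 triplicate determinations.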

Experiment [2] has as its target T2, Muscarinic acetylcholine receptor M2 (Rattus norvegicus, UniProt P10980).
T2 sequence (P10980 whole entry): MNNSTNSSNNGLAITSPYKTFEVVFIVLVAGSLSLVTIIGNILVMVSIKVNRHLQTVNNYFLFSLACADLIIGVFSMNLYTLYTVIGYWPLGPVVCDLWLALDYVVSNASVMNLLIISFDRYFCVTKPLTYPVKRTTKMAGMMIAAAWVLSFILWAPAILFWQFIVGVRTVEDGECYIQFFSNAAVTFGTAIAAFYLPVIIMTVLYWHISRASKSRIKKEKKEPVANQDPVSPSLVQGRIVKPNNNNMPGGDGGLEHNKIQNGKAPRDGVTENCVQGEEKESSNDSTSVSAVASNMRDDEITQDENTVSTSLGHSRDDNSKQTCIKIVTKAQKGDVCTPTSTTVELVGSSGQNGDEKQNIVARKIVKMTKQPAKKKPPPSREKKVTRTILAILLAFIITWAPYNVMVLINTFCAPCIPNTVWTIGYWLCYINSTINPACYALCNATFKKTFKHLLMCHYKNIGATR
The experiment is described as follows: Inhibition of binding of [3H]N-Methyl-scopolamine to Muscarinic acetylcholine receptor M2 of rat heart tissue membranes. The class given is cell membranes, Membrane. The method in brief: (§2)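 Rat heart membranes (150–300 μg protein) incubated 90 min at 37 °C in DMEM-Hepes with 0.5 nM [3H]NMS and varied unlabeled analogue concentrations. Bound radioligand collected by rapid GF/B filtration, washed with ice-cold 0.9% NaCl, and scintillation counted. Nonspecific binding with 1 μM atropine subtracted. Ki values come from one to three determinations, each in triplicate.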

Experiment [3] deals with T2, Muscarinic acetylcholine receptor M2. The experiment is described as follows: Inhibition of binding of [3H]N-methylscopolamine to muscarinic acetylcholine receptor M2 of rat heart tissue membrane. The class given is tissue-based. Put shortly: as §2
Experiment [4] deals with T3, Muscarinic acetylcholine receptor M3 (Rattus norvegicus, UniProt P08483). Kind of experiment: Compound was tested for the inhibition of binding of [3H]N-Methyl-scopolamine to mmuscarinic acetylcholine receptor M3 of transfected rat A9L cells. The class given is cell-based. Put shortly: as §1
T3 sequence (P08483 whole entry): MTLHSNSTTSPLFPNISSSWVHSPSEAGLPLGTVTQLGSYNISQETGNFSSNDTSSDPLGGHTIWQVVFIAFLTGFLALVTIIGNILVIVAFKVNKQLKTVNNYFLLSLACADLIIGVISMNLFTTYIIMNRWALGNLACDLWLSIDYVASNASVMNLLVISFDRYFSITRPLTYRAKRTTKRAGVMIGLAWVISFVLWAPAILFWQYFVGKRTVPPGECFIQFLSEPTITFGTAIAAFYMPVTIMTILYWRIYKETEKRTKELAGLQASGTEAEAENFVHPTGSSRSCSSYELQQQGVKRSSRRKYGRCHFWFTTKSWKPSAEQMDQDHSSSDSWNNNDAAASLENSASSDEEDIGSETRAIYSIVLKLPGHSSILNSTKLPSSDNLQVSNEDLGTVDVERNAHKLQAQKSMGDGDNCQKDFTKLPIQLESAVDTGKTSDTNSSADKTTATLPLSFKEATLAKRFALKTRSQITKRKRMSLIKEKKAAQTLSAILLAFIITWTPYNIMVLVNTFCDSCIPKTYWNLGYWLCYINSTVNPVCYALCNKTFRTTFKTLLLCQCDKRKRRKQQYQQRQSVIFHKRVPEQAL
For experiment [5], the target named is T1, Muscarinic acetylcholine receptor M1. Kind of experiment: Inhibition of binding of [3H]N-methylscopolamine to muscarinic acetylcholine receptor M1 of transfected rat A9L cells. The class given is cell-based.
For experiment [6], the target named is T4, Muscarinic acetylcholine receptor M4 (Rattus norvegicus, UniProt P08485).
T4 sequence (P08485 whole entry): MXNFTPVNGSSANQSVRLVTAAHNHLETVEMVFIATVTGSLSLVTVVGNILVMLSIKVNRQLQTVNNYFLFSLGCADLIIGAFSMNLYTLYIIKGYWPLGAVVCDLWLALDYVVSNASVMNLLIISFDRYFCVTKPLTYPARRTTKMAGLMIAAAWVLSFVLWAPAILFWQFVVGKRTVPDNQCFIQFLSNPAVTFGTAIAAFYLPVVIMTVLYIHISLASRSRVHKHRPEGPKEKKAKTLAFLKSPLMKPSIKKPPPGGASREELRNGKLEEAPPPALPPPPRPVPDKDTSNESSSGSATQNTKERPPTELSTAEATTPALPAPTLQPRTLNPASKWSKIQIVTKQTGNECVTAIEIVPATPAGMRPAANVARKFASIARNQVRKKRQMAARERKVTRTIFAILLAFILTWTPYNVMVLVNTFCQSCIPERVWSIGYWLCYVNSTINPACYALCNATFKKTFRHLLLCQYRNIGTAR
The experiment is described as follows: Inhibition of binding of [3H]N-Methyl-scopolamine to muscarinic acetylcholine receptor M4 of rat […] NG108-15 cells. The class given is cell-based.

The target in experiment [7] is T2, Muscarinic acetylcholine receptor M2. Kind of experiment: The compound was tested for the inhibition of binding of [3H]N-Methyl-scopolamine to muscarinic acetylcholine receptor M2 of rat heart tissue membranes. The format is cell membranes, Membrane. Put shortly: as §2
The target in experiment [8] is T1, Muscarinic acetylcholine receptor M1. The experiment is described as follows: The compound was tested for the inhibition of binding of [3H]N-Methyl-scopolamine to muscarinic acetylcholine receptor M1 of transfected A9L cells. The format is cell-based. Put shortly:
as §1

For experiment [9], the target named is T4, Muscarinic acetylcholine receptor M4. Kind of experiment: Inhibition of binding of [3H]N-Methyl-scopolamine to Muscarinic acetylcholine receptor M4 of NG108-15 cells. The class given is cell-based. The method in brief: as §1
The target of experiment [10] is T3, Muscarinic acetylcholine receptor M3. The experiment is described as follows: The compound was tested for the inhibition of binding of [3H]N-Methyl-scopolamine to Muscarinic acetylcholine receptor M3 of transfected A9L cells. The format is cell-based. The method in brief:
(§3)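 Crude membranes (150–300 μg protein) were incubated 90 min at 37 °C in DMEM-Hepes with 0.5 nM [3H]NMS and a range of unlabeled analogue concentrations. Incubation was stopped by rapid GF/B filtration, followed by ice-cold 0.9% NaCl washes and scintillation counting. Nonspecific binding was defined with 1 μM atropine and subtracted. Ki came from one to three determinations, each run in triplicate.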

Experiment [11] deals with T2, Muscarinic acetylcholine receptor M2. The experiment is described as follows: The compound was tested for the inhibition of binding of [3H]N-Methyl-scopolamine to muscarinic acetylcholine receptor M2 of rat heart tissue membranes. The class given is cell membranes, Membrane. The method in brief:
as §3

Experiment [12] deals with T3, Muscarinic acetylcholine receptor M3. The experiment is described as follows: The compound was tested for the inhibition of binding of [3H]N-Methyl-scopolamine to muscarinic acetylcholine receptor M3 of transfected A9L cells. The class given is cell-based. The method in brief: as §3
Experiment [13] addresses T1, Muscarinic acetylcholine receptor M1. The experiment is described as follows: The compound was tested for the inhibition of binding of [3H]N-Methyl-scopolamine to muscarinic acetylcholine receptor M1r of transfected A9L cells. The format is cell-based. The method in brief: as §3

In general, pKi refers to −log10 of the Ki, conventionally taken in molar units. Read a high pKi as a low Ki. As to `NCCCCCCCCCCN1CCN(CC(=O)N2c3ccccc3C(=O)Nc3cccnc32)CC1`, the values for the pKi in [1] and in experiment [2] were 7.80 and 7.93, respectively.

Take `CCN(CC)CCCCCCCCCCN1CCN(CC(=O)N2c3ccccc3C(=O)Nc3cccnc32)CC1`: the values for the pKi in [1] and in [2] were 8.52 and 7.87, respectively.

`NCCCCCCCN1CCN(CC(=O)N2c3ccccc3C(=O)Nc3cccnc32)CC1`: the pKi in [1] is 7.18; in experiment [2] it was 7.24.

Consider `CNC(=O)c1ccc(CN2CCN(CC(=O)N3c4ccccc4C(=O)Nc4cccnc43)CC2)cc1`, for which the negative logarithm of the Ki (pKi) in experiment [3] is 5.58; in experiment [4], 5.40; in experiment [5], 5.55; in experiment [6], 5.53.

With `CCN1C(=O)c2ccccc2N(C(=O)CN2CCN(C)CC2)c2ncccc21`, the pKi in experiment [7] was 5.10; in experiment [8], 5.11.

Regarding `O=C1Nc2cccnc2N(C(=O)CN2CCN(CCCCCCN3C(=O)c4ccccc4C3=O)CC2)c2ccccc21`, the negative-log Ki (pKi) in experiment [1] and in experiment [2] was 7.74 each time.

Regarding `O=C1Nc2cccnc2N(C(=O)CN2CCN(CCCl)CC2)c2ccccc21`, the pKi in experiment [9] is 6.89; in [1] it was 7.28; in experiment [10] it was 7.11; in [2], 6.68.

`CN1CCN(CC(=O)N2c3ccccc3C(=O)N(CCCCCCC#N)c3cccnc32)CC1` had a pKi in [8] of 5.05.

As to `CN1CCN(CC(=O)N2c3cc(CO[Si](C)(C)C(C)(C)C)ccc3C(=O)Nc3cccnc32)CC1`, the pKi in experiment [11] is 5.36; in [12] it was less than 4.52; in [13] it was less than 4.52.

As to `CC(=O)NCCCCCCCCCCN1CCN(CC(=O)N2c3ccccc3C(=O)Nc3cccnc32)CC1`, the pKi was 7.12 in experiment [1] and 7.37 in experiment [2].
